The full list was thinned out, with hits kept by preference.
T cruzi growth-1: inhibitors of T. cruzi proliferation. T. cruzi beta-gal in NIH3T3, GalScreen luminescence, 90 h. inhibition, % at 8.34 µM. hit rate 5.9% among 77,000;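 active = mean inhibition above about 93%, with at least 55% of replicates each passing it, limit read from the data, passing the limit was not always enough; inconclusive = only one of those two conditions holds; inactive = neither condition holds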
IDH1 R132H inh: blocks human IDH1 R132H reductase activity. diaphorase/resazurin fluorescence, 60 min. inhibition, % at 10 µM. hit rate 0.18% among 70,000. O75874; in the data active = inhibition above about 34%; inconclusive = no clear call, values can overlap the other calls; inactive = below about 11%;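 note: 0% = DMSO and 100% = no enzyme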
KDM4C inh: inhibitors of human demethylase GASC-1 KDM4C. AID 720574. Q9H3R0. GST-KDM4C 2-372, H3K9me3 peptide, LANCE TR-FRET. hit rate 0.15% among 96,000. inhibition, % at 12.5 µM;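 active = mean replicate inhibition above about 25%, with at least 55% of replicates also reaching it, limit read from the data, passing the limit was not always enough; inconclusive = only one of those two conditions met; inactive = neither condition met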
Target sequence (Q9H3R0 2-372 limits assumed): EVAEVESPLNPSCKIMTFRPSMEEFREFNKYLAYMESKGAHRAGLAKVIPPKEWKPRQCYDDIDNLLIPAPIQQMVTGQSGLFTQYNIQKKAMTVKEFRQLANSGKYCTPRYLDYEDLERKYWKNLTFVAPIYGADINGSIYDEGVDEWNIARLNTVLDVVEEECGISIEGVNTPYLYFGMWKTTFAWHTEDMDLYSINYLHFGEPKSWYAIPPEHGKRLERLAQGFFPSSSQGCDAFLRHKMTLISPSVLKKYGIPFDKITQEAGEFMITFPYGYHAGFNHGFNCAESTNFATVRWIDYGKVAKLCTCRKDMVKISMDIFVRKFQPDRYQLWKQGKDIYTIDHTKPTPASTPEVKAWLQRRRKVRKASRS
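Test system – GST-tagged GASC-1 (JMJD2C) catalytic fragment, aa 2-372 · Medium – HEPES buffer, pH 7.5, plus ascorbate · Reagent – H3K9me3 peptide with Fe(II)/2OG · Compound – one test concentration per compound · Timing – 30 min reaction, 60 min detection, RT · Technique – TR-FRET with Eu antibody and ULight streptavidin, EDTA stop · Read-out basis – inhibition from TR-FRET ratio decrease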
T cruzi growth-2: inhibitors of T. cruzi proliferation; hit rate 72% among 5,600; inhibition, % at 8.35 µM; AID 651739; T. cruzi beta-gal in NIH3T3, GalScreen luminescence, 90 h; shares compounds with T cruzi growth-1;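 active = mean replicate inhibition above about 95% and at least 55% of replicates individually reaching it, limit read from the data; inconclusive = only one of the two criteria is met; inactive = neither criterion is met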
T cruzi growth-3: inhibitors of T. cruzi proliferation | T. cruzi beta-gal in NIH3T3, GalScreen luminescence, 90 h | hit rate 21% among 5,600 | inhibition, % at 2.09 µM | AID 651740 | shares compounds with T cruzi growth-1;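 active = mean inhibition above about 95%, with at least 55% of replicates also reaching it, limit read from the data; inconclusive = meets just one of the two conditions; inactive = meets neither condition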;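 note: plate controls were neutral control median for no effect and positive control median for full effect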
NIH3T3 tox: NIH/3T3 (mouse) viability loss; shares compounds with T cruzi growth-1; NIH/3T3 viability, CellTiter-Glo ATP luminescence, 90 h; cytotoxicity (signal decrease), % at 8.35 µM; hit rate 14% among 5,600; AID 651742;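 active = mean signal decrease across replicates above about 35% based on untreated-well scatter, with enough replicates individually passing, limit read from the data; inconclusive = no rule stated though some were filed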;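 note: 0% = median of neutral control wells and 100% = median of positive control wells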
NIH3T3 tox 2: NIH/3T3 (mouse) viability loss | shares compounds with T cruzi growth-1 | NIH/3T3 viability, CellTiter-Glo ATP luminescence, 90 h | inhibition, % at 24.9 µM | hit rate 56% among 5,600 | AID 651744;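 active = mean loss of cell viability signal at or above a set limit, and enough replicates individually reaching it; inconclusive = meets only the mean limit or only the replicate share; inactive = meets neither condition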;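 note: 0% = median of neutral control wells and 100% = median of positive control wells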
Numbers without * were called inactive.

For Cc1ccc(C(=O)O)cc1NC(=O)CCN1C(=O)c2ccccc2C1=O the results were IDH1 R132H inh 0.
Screening O=S(=O)(c1ccccc1)N1C[C@H]2[C@@H](c3ccccc31)[C@@H](CO)N2Cc1ccc(F)cc1 returned T cruzi growth-1 84 and KDM4C inh -1.
COc1cc2c(cc1OC)C1(Cc3ccc4c(c3C1O)OCO4)N(C)CC2 (stereo not given) was read as IDH1 R132H inh 1.
CO[C@H]1CN(C)C(=O)c2ccc(NC(=O)C3CC3)cc2OC[C@@H](C)N(C(=O)c2ccccn2)C[C@H]1C was read as T cruzi growth-1 102*, IDH1 R132H inh 0, KDM4C inh -2, T cruzi growth-2 53, T cruzi growth-3 17, NIH3T3 tox 9 and NIH3T3 tox 2 0.
`Cc1cccc(-c2ccc([C@@H]3[C@@H](CO)N4CCCCN(S(=O)(=O)c5cccc(C)c5)C[C@@H]34)cc2)c1` gave T cruzi growth-1 89 and KDM4C inh 0.
C[C@H](CO)N1C[C@H](C)[C@H](CN(C)C(=O)Nc2ccc3c(c2)OCO3)Oc2cc(C#Cc3cccnc3)ccc2S1(=O)=O was read as T cruzi growth-1 101*, IDH1 R132H inh -10, KDM4C inh -2, T cruzi growth-2 48, T cruzi growth-3 -12, NIH3T3 tox -3 and NIH3T3 tox 2 8.
For CC(C)CC#Cc1ccc2c(c1)O[C@@H](CN(C)Cc1ccncc1)[C@@H](C)CN([C@H](C)CO)S2(=O)=O the results were T cruzi growth-1 130*, IDH1 R132H inh 0, KDM4C inh -1, T cruzi growth-2 100*, T cruzi growth-3 91, NIH3T3 tox 1 and NIH3T3 tox 2 104*.
`C[C@H](CO)N1C[C@H](C)[C@H](CN(C)S(=O)(=O)c2cccs2)OCCCC[C@H](C)Oc2ccc(NC(=O)Nc3ccc(F)cc3)cc2C1=O` gave T cruzi growth-1 92, IDH1 R132H inh 2 and KDM4C inh -1.
C[C@@H]1CN([C@H](C)CO)C(=O)c2cc(/C=C/c3ccccc3)cnc2O[C@H]1CN(C)Cc1ccccc1F was read as T cruzi growth-1 87*, IDH1 R132H inh -1, KDM4C inh -1, T cruzi growth-2 103*, T cruzi growth-3 inconclusive, NIH3T3 tox 10 and NIH3T3 tox 2 103*.
For CCCC#Cc1ccc([C@H]2[C@@H](CO)N3CCCCN(Cc4cccnc4)C[C@@H]23)cc1 the results were T cruzi growth-1 110*, KDM4C inh 1, T cruzi growth-2 101*, T cruzi growth-3 83, NIH3T3 tox 43* and NIH3T3 tox 2 78*.
Screening C[C@H](CO)N1C[C@H](C)[C@H](CN(C)Cc2cccc(O)c2)OCc2cn(nn2)CCCC1=O returned T cruzi growth-1 inconclusive, KDM4C inh 0, T cruzi growth-2 -13, T cruzi growth-3 4, NIH3T3 tox -3 and NIH3T3 tox 2 -6.
Screening Cc1ccc(S(=O)(=O)N2C[C@H](O)COC[C@@H]3O[C@H](CC(=O)N[C@@H]4CCN(Cc5ccccc5)C4)CC[C@H]32)cc1 returned T cruzi growth-1 68 and KDM4C inh 1.
For Cc1noc(C)c1S(=O)(=O)Nc1ccc2c(c1)CC(=O)N([C@H](C)CO)C[C@H](C)[C@H](CN(C)S(=O)(=O)c1ccc(Cl)cc1)O2 the results were T cruzi growth-1 12 and KDM4C inh -1.
C[C@@H]1CN([C@@H](C)CO)C(=O)c2cc(NS(=O)(=O)c3ccc(Cl)cc3)ccc2O[C@@H](C)CCCCO[C@H]1CN(C)CC1CC1 was read as T cruzi growth-1 106*, KDM4C inh -2, T cruzi growth-2 107*, T cruzi growth-3 82, NIH3T3 tox 16 and NIH3T3 tox 2 15.
For CSc1ccccc1NC(=O)C(C)N(c1ccc(C)cc1)S(C)(=O)=O (stereo not given) the results were IDH1 R132H inh 0.
For C[C@@H]1CN([C@@H](C)CO)C(=O)c2cccc(NC(=O)c3cnccn3)c2O[C@@H]1CN(C)Cc1ccc(C(F)(F)F)cc1 the results were T cruzi growth-1 0, IDH1 R132H inh 0 and KDM4C inh -1.
For Cc1ccc(-c2ccc3c(c2)O[C@@H](CN(C)C(=O)NC(C)C)[C@H](C)CN([C@@H](C)CO)S3(=O)=O)cc1 the results were T cruzi growth-1 35, IDH1 R132H inh 8 and KDM4C inh -2.
For CN1C(=O)c2ccc(C(=O)Nc3ccc(OCC(=O)O)cc3)cc2C1=O the results were IDH1 R132H inh 0.
Screening C[C@H](CO)N1C[C@H](C)[C@@H](CN(C)S(=O)(=O)c2ccc(Cl)cc2)OCCCC[C@H](C)Oc2ccc(NS(=O)(=O)c3ccc(F)cc3)cc2C1=O returned T cruzi growth-1 98 and KDM4C inh 0.
Screening CC(C)CC#Cc1ccc2c(c1)O[C@H](CN(C)C(=O)c1cccc(F)c1)[C@H](C)CN([C@H](C)CO)S2(=O)=O returned T cruzi growth-1 126*, IDH1 R132H inh -4, KDM4C inh 0, T cruzi growth-2 104*, T cruzi growth-3 108*, NIH3T3 tox 29 and NIH3T3 tox 2 104*.
Screening O=C(CCCCCC(=O)Nc1ccccc1O)N/N=C/c1ccc(CO)o1 returned IDH1 R132H inh 0.
O=C(N/N=C/c1ccccc1)c1ccccn1 was read as IDH1 R132H inh 1.
Screening O=C(Nc1ccccc1F)N1CCCCN2[C@H](C1)[C@H](c1ccc(/C=C/c3ccccc3)cc1)[C@@H]2CO returned T cruzi growth-1 116*, KDM4C inh -1, T cruzi growth-2 110*, T cruzi growth-3 51, NIH3T3 tox 4 and NIH3T3 tox 2 47*.
OC[C@@H]1[C@H](c2ccc(-c3ccccc3)cc2)[C@H]2CN(CCC(F)(F)F)CCCCN12 was read as T cruzi growth-1 104*, KDM4C inh -1, T cruzi growth-2 103*, T cruzi growth-3 62, NIH3T3 tox 19 and NIH3T3 tox 2 106*.
COc1ccc(S(=O)(=O)N(C)C[C@@H]2Oc3cc(C#CC4CCCC4)ccc3S(=O)(=O)N([C@H](C)CO)C[C@@H]2C)cc1 was read as T cruzi growth-1 73 and KDM4C inh -2.
Screening C[C@H](O)C#Cc1ccc([C@H]2[C@H]3CN(C(=O)c4cccc(F)c4)CCCCN3[C@H]2CO)cc1 returned T cruzi growth-1 102*, KDM4C inh 0, T cruzi growth-2 inconclusive, T cruzi growth-3 23, NIH3T3 tox 11 and NIH3T3 tox 2 28*.
For C[C@@H]1CN([C@H](C)CO)C(=O)c2cc(NC(=O)Nc3ccc(F)cc3)ccc2O[C@@H](C)CCCCO[C@H]1CN(C)C(=O)Nc1ccccc1 the results were T cruzi growth-1 48, IDH1 R132H inh 0 and KDM4C inh -3.
O=C(C[C@H]1CC[C@@H]2[C@H](COC[C@H](O)CN2S(=O)(=O)c2cccc(F)c2)O1)Nc1ccccc1 was read as KDM4C inh 2.
COc1ccccc1NC(=O)N[C@@H]1CC[C@@H](CC(=O)NCc2ccc(Cl)c(Cl)c2)O[C@H]1CO was read as T cruzi growth-1 -64, IDH1 R132H inh 0 and KDM4C inh -2.
C[C@H](CO)N1C[C@H](C)[C@H](CN(C)CC2CC2)Oc2cc(C#Cc3ccccn3)ccc2S1(=O)=O was read as T cruzi growth-1 21, IDH1 R132H inh -5 and KDM4C inh -2.
`COc1ccc(NC(=O)CN(c2ccc(Cl)c(Cl)c2)S(C)(=O)=O)cc1OC` gave IDH1 R132H inh 0.

Screening results as filed in PubChem BioAssay.
